Measurements taken from ChEMBL document CHEMBL4257481, “Synthesis and radioprotective effects of novel benzyl naphthyl sulfoxide (sulfone) derivatives transformed from Ex-RAD” (Medchemcomm, 2018).
Active and inactive are the calls of the source. The calls are words filed in the database; no cut-off is given here.

What was measured:
[1] = test system: HUVEC; assay: Cytotoxicity against HUVEC at 100 uM after 24 hrs by MTS assay; type: cell-based; settings: human
Summary of the method: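 HUVECs grown in RPMI-1640 with 10% FBS and penicillin/streptomycin, pH 7.2, 37 °C, 5% CO2, then trypsinized at 80% confluence. Compound exposure at 100 µM, with viability read by MTS tetrazolium assay.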

[2] = test system: HUVEC; assay: Radioprotective activity against 60Co gamma-irradiation-mediated cytotoxicity in HUVEC assessed as increase in survival rate at 40 uM preincubated for 24 hrs followed by gamma-irradiation and measured after 4 days by MTS assay relative to control; type: functional, cell-based; settings: Homo sapiens
Summary of the method: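 HUVECs seeded at 4000 cells/mL in RPMI-1640 with 10% FBS. After 24 h, compound added at 40 µM (diluted from 100 mM DMSO stock) for 24 h, then 8.0 Gy 60Co γ at 0.93 Gy/min. Cells grown 4 days with medium changed every 2 days, then MTS for 3 h at 37 °C and A492 read. Survival = blank-corrected OD relative to unirradiated cells; mean of three experiments.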

[3] = test system: HUVEC; assay: Radioprotective activity against 60Co gamma-irradiation-mediated cytotoxicity in HUVEC assessed as survival rate at 20 uM preincubated for 24 hrs followed by gamma-irradiation and measured after 4 days by MTS assay relative to control; type: functional; settings: Homo sapiens, light or radiation study, read-out: Survival
Summary of the method: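 HUVECs in RPMI-1640 with 10% FBS, seeded 4000 cells per mL. After 24 h, exposed to compound from a 100 mM DMSO stock (final 20 µM) for 24 h. Then ⁶⁰Co γ-irradiated at 8.0 Gy, 0.93 Gy min⁻¹, and cultured 4 days with medium changes. MTS added for 3 h at 37 °C and A492 read. Survival calculated relative to non-irradiated cells; mean of three independent experiments.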

[4] = test system: Mus musculus; assay: Radioprotective activity against 60Co gamma-irradiation-induced toxicity in C57/BL mouse assessed as survival rate at 300 mg/kg, sc administered 15 mins and 24 hrs prior to irradiation and measured over 30 days post irradiation (reference value: 50%); type: functional; settings: light or radiation study
[5] = test system: HUVEC; assay: Radioprotective activity against 60Co gamma-irradiation-induced DNA damage in HUVEC after 24 hrs by comet assay; type: functional, cell-based; settings: Homo sapiens
Summary of the method: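 HUVECs (RPMI-1640, 10% FBS) incubated with compound 24 h, then given 6.0 Gy 60Co γ at 0.93 Gy/min. At 24 h post-irradiation, cells (1 × 10^5/mL) were embedded in comet agarose and lysed 30 min at 4 °C. Alkaline unwinding (300 mM NaOH, 1 mM EDTA, pH > 13) ran 30 min, then electrophoresis at 1.0 V/cm, 20 min. Vista green stain; tail length (µm) of 50 comets/slide; three repeats.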

[6] = test system: Mus musculus; assay: Radioprotective activity against 60Co gamma-irradiation-induced body weight loss in C57/BL mouse assessed as increase in body weight at 300 mg/kg, ip administered 15 mins and 24 hrs prior to irradiation and measured over 10 to 30 days post irradiation; type: functional, organism-based
[7] = test system: Mus musculus; assay: Radioprotective activity against 60Co gamma-irradiation-induced toxicity in C57/BL mouse assessed as survival rate at 300 mg/kg, ip administered 15 mins and 24 hrs prior to irradiation and measured over 30 days post irradiation (reference value: 50%); type: functional; settings: light or radiation study
[8] = test system: Mus musculus; assay: Radioprotective activity against 60Co gamma-irradiation-induced toxicity in C57/BL mouse assessed as survival rate at 5 mg/kg, ig administered 24 hrs prior to irradiation and measured over 30 days post irradiation (reference value: 50%); type: functional; settings: light or radiation study, po

SMILES | Activity [1] | Activity [2] | viability at 20 µM [3] | survival at 300 mg/kg [4] | Activity [5] | Activity [6] | survival at 300 mg/kg [7] | survival at 5 mg/kg [8]
O=S(=O)(Cc1ccccc1F)c1ccc2cc(Br)ccc2c1 | Non-Toxic | Active | 52.4% | – | – | – | – | –
[O-][S+](Cc1ccc(F)cc1)c1ccc2ccccc2c1 (centres undefined) | Non-Toxic | Active | 52% | – | – | – | – | –
O=C(O)c1ccc(/C=C/S(=O)(=O)Cc2ccc(Cl)cc2)cc1 [RECILISIB SODIUM] | – | Active | 57.5% | 60% | – | – | – | –
[O-][S+](Cc1ccc(Br)cc1)c1ccc2ccccc2c1 (centres undefined) | Non-Toxic | Active | 59.3% | – | – | – | – | –
[O-][S+](Cc1cccc(Cl)c1)c1ccc2cc(Br)ccc2c1 (centres undefined) | Non-Toxic | Active | 55.1% | – | – | – | – | –
[O-][S+](Cc1ccc(Cl)cc1)c1ccc2ccccc2c1 (centres undefined) | Non-Toxic | Active | 57.2% | – | – | – | – | –
[O-][S+](Cc1ccc(F)cc1)c1ccc2cc(Br)ccc2c1 (centres undefined) | Non-Toxic | Active | 77.2% | – | Active | Active | 100% | –
O=S(=O)(Cc1ccccc1Cl)c1ccc2cc(Br)ccc2c1 | Non-Toxic | Active | 56.7% | – | – | – | – | –
[O-][S+](Cc1ccccc1F)c1ccc2cc(Br)ccc2c1 (centres undefined) | Non-Toxic | Active | 51.3% | – | – | – | – | –
O=S(=O)(Cc1ccc(Br)cc1)c1ccc2cc(Br)ccc2c1 | Non-Toxic | Active | 53.1% | – | – | – | – | –
C#C[C@]1(O)[C@H](O)C[C@H]2[C@@H]3CCc4cc(OC5CCCC5)ccc4[C@H]3CC[C@@]21C [NYLESTRIOL] | – | – | – | – | – | – | – | 100%
